Experimental data as given in ChEMBL document CHEMBL1122917, “Vinblastin-23-oyl amino acid derivatives: chemistry, physicochemical data, toxicity, and antitumor activities against P388 and L1210 leukemias” (J Med Chem, 1985).

Key:
Format in all cases: functional
Mus musculus [1] = assay: Number of survivors on 30th day at dose 17.5 mg/kg/day in 9 mice implanted with P388 leukemia cell line
Mus musculus [2] = assay: Number of survivors on 30th day at dose 14 mg/kg/day in 10 mice implanted with P388 leukemia cell line
Mus musculus [3] = assay: Number of survivors on 30th day at dose 7 mg/kg/day in 10 mice implanted with P388 leukemia cell line
Mus musculus [4] = assay: Number of survivors on 30th day at dose 5 mg/kg/day in 10 mice implanted with P388 leukemia cell line
Mus musculus [5] = assay: Percent increase in life span at dose 7 mg/kg/day in 10 mice implanted with P388 leukemia cell line
How it was run: (§1)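 Female DBA2 mice inoculated iv on day 0 with 10^4 P388 cells; single iv treatment on day 1 with drug as sulfate salt in physiological saline. Survival followed; %ILS from all deaths and survivors as (T/C × 100) − 100, maximal MST 30 days; survivors counted on days 30 and 60. Most experiments confirmed three times.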

Mus musculus [6] = assay: Percent increase in life span of DBA2 mice after inoculation with L1210 leukemia intravenously at a dose of 15 mg/kg per day; settings: route intravenous
Mus musculus [7] = assay: Number of survivors of DBA2 mice on 60th day after inoculation with L1210 leukemia cell line intravenously at a dose of 15 mg/kg/day; 0/10; settings: route intravenous
Mus musculus [8] = assay: Number of survivors on 60th day at dose 17.5 mg/kg/day in 9 mice implanted with P388 leukemia cell line
Mus musculus [9] = assay: Percent increase in life span at dose 4 mg/kg/day in 10 mice implanted with P388 leukemia cell line; settings: Mus musculus, P388; how it was run: as §1
Mus musculus [10] = assay: Number of survivors of DBA2 mice on 30th day after inoculation with L1210 leukemia cell line intravenously at a dose of 15 mg/kg/day; 0/10; settings: route intravenous
Mus musculus [11] = assay: Percent increase in life span at dose 10 mg/kg/day in 10 mice implanted with P388 leukemia cell line; how it was run: as §1
Mus musculus [12] = assay: Percent increase in life span at dose 17.5 mg/kg/day in 10 mice implanted with P388 leukemia cell line
Mus musculus [13] = assay: Percent increase in life span at dose 5 mg/kg/day in 10 mice implanted with P388 leukemia cell line; how it was run: as §1
Mus musculus [14] = assay: Number of survivors on 60th day at dose 12.5 mg/kg/day in 10 mice implanted with P388 leukemia cell line
Mus musculus [15] = assay: Number of survivors on 60th day at dose 4 mg/kg/day in 10 mice implanted with P388 leukemia cell line
Mus musculus [16] = assay: Percent increase in life span at dose 14 mg/kg/day in 10 mice implanted with P388 leukemia cell line; how it was run: as §1
Mus musculus [17] = assay: Number of survivors on 30th day at dose 4 mg/kg/day in 10 mice implanted with P388 leukemia cell line
Mus musculus [18] = assay: Number of survivors on 60th day at dose 15 mg/kg/day in 10 mice implanted with P388 leukemia cell line
Mus musculus [19] = assay: Number of survivors on 60th day at dose 5 mg/kg/day in 10 mice implanted with P388 leukemia cell line
Mus musculus [20] = assay: Number of survivors on 30th day at dose 10 mg/kg/day in 10 mice implanted with P388 leukemia cell line
Mus musculus [21] = assay: Number of survivors on 30th day at dose 12.5 mg/kg/day in 10 mice implanted with P388 leukemia cell line
Mus musculus [22] = assay: Percent increase in life span at dose 12.5 mg/kg/day in 10 mice implanted with P388 leukemia cell line; how it was run: as §1
Mus musculus [23] = assay: Number of survivors on 60th day at dose 14 mg/kg/day in 10 mice implanted with P388 leukemia cell line
Mus musculus [24] = assay: Number of survivors on 60th day at dose 7 mg/kg/day in 10 mice implanted with P388 leukemia cell line; how it was run: as §1
Mus musculus [25] = assay: Number of survivors on 60th day at dose 10 mg/kg/day in 10 mice implanted with P388 leukemia cell line
Mus musculus [26] = assay: Number of survivors on 30th day at dose 15 mg/kg/day in 10 mice implanted with P388 leukemia cell line
Mus musculus [27] = assay: Percent increase in life span at dose 50 mg/kg/day in 10 mice implanted with P388 leukemia cell line; how it was run: as §1
Mus musculus [28] = assay: Number of survivors on 60th day at dose 20 mg/kg/day in 10 mice implanted with P388 leukemia cell line; 0/10
Mus musculus [29] = assay: Percent increase in life span at dose 70 mg/kg/day in 10 mice implanted with P388 leukemia cell line; how it was run: as §1
Mus musculus [30] = assay: Number of survivors on 30th day at dose 20 mg/kg/day in 10 mice implanted with P388 leukemia cell line; 0/10
Mus musculus [31] = assay: Percent increase in life span at dose 40 mg/kg/day in 10 mice implanted with P388 leukemia cell line; how it was run: as §1
Mus musculus [32] = assay: Number of survivors on 30th day at dose 50 mg/kg/day in 10 mice implanted with P388 leukemia cell line; 1/10
Mus musculus [33] = assay: Number of survivors on 60th day at dose 50 mg/kg/day in 10 mice implanted with P388 leukemia cell line; 0/10
Mus musculus [34] = assay: Number of survivors on 60th day at dose 60 mg/kg/day in 10 mice implanted with P388 leukemia cell line; 2/10
Mus musculus [35] = assay: Number of survivors on 60th day at dose 70 mg/kg/day in 10 mice implanted with P388 leukemia cell line; how it was run: as §1
Mus musculus [36] = assay: Number of survivors on 30th day at dose 60 mg/kg/day in 10 mice implanted with P388 leukemia cell line; 3/10
Mus musculus [37] = assay: Number of survivors on 60th day at dose 40 mg/kg/day in 10 mice implanted with P388 leukemia cell line; 1/10
Mus musculus [38] = assay: Number of survivors on 30th day at dose 40 mg/kg/day in 10 mice implanted with P388 leukemia cell line; 1/10
Mus musculus [39] = assay: Percent increase in life span at dose 60 mg/kg/day in 10 mice implanted with P388 leukemia cell line; how it was run: as §1
Mus musculus [40] = assay: Number of survivors on 30th day at dose 70 mg/kg/day in 10 mice implanted with P388 leukemia cell line; 0/10
Mus musculus [41] = assay: Percent increase in life span at dose 20 mg/kg/day in 10 mice implanted with P388 leukemia cell line; how it was run: as §1
Mus musculus [42] = assay: Number of survivors on 60th day at dose 8 mg/kg/day in 10 mice implanted with P388 leukemia cell line; how it was run: as §1
Mus musculus [43] = assay: Percent increase in life span of DBA2 mice after inoculation with L1210 leukemia intravenously at a dose of 9 mg/lg per day
Mus musculus [44] = assay: Number of survivors of DBA2 mice on 60th day after inoculation with L1210 leukemia cell line intravenously at a dose of 9 mg/kg/day; 0/10; settings: route intravenous
How it was run: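 Female DBA₂ mice received 10⁴ L1210 cells iv on day 0. Compounds were given iv as sulfate salts in physiological saline, as a single dose on day 1 (mg/kg per day). Groups were 10 mice. Survivors were counted on day 60. Cells were maintained by ip passage in DBA₂ mice.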

Mus musculus [45] = assay: Number of survivors of DBA2 mice on 30th day after inoculation with L1210 leukemia cell line intravenously at a dose of 10 mg/kg/day; 0/10; settings: route intravenous
Mus musculus [46] = assay: Percent increase in life span of DBA2 mice after inoculation with L1210 leukemia intravenously at a dose of 10 mg/lg per day
Mus musculus [47] = assay: Percent increase in life span at dose 8 mg/kg/day in 10 mice implanted with P388 leukemia cell line; how it was run: as §1
Mus musculus [48] = assay: Percent increase in life span at dose 6 mg/kg/day in 10 mice implanted with P388 leukemia cell line; how it was run: as §1
Mus musculus [49] = assay: Number of survivors of DBA2 mice on 60th day after inoculation with L1210 leukemia cell line intravenously at a dose of 10 mg/kg/day; 0/10; settings: route intravenous
Mus musculus [50] = assay: Number of survivors on 60th day at dose 6 mg/kg/day in 10 mice implanted with P388 leukemia cell line
Mus musculus [51] = assay: Number of survivors on 60th day at dose 11 mg/kg/day in 10 mice implanted with P388 leukemia cell line
Mus musculus [52] = assay: Percent increase in life span at dose 11 mg/kg/day in 10 mice implanted with P388 leukemia cell line; how it was run: as §1
Mus musculus [53] = assay: Number of survivors on 30th day at dose 8 mg/kg/day in 10 mice implanted with P388 leukemia cell line
Mus musculus [54] = assay: Number of survivors on 30th day at dose 6 mg/kg/day in 10 mice implanted with P388 leukemia cell line
Mus musculus [55] = assay: Number of survivors on 30th day at dose 11 mg/kg/day in 10 mice implanted with P388 leukemia cell line
Mus musculus [56] = assay: Number of survivors of DBA2 mice on 30th day after inoculation with L1210 leukemia cell line intravenously at a dose of 9 mg/kg/day; 0/10; settings: route intravenous

## CCOC(=O)[C@@H](NC(=O)[C@@]1(O)[C@H](O)[C@]2(CC)C=CCN3CC[C@@]4(c5cc([C@@]6(C(=O)OC)C[C@H]7C[N@](CCc8c6[nH]c6ccccc86)C[C@](O)(CC)C7)c(OC)cc5N(C)[C@@]14C)[C@@H]32)C(C)C
Mus musculus [1]
  Survivors: 0
Mus musculus [2]
  Survivors: 2
Mus musculus [3]
  Survivors: 0
Mus musculus [4]
  Survivors: 0
Mus musculus [5]
  ILS at 7 mg/kg/day: 40%
Mus musculus [6]
  ILS at 15 mg/kg/day: 67%
Mus musculus [7]
  Survivors: 0
Mus musculus [8]
  Survivors: 0
Mus musculus [9]
  ILS at 4 mg/kg/day: 13.5%
Mus musculus [10]
  Survivors: 0
Mus musculus [11]
  ILS at 10 mg/kg/day: 53.4%
Mus musculus [12]
  ILS at 17.5 mg/kg/day: 22.2%
Mus musculus [13]
  ILS at 5 mg/kg/day: 17.2%
Mus musculus [14]
  Survivors: 0
Mus musculus [15]
  Survivors: 1
Mus musculus [16]
  ILS at 14 mg/kg/day: 108%
Mus musculus [17]
  Survivors: 1
Mus musculus [18]
  Survivors: 2
Mus musculus [19]
  Survivors: 0
Mus musculus [20]
  Survivors: 0
Mus musculus [21]
  Survivors: 2
Mus musculus [22]
  ILS at 12.5 mg/kg/day: 82.6%
Mus musculus [23]
  Survivors: 0
Mus musculus [24]
  Survivors: 0
Mus musculus [25]
  Survivors: 0
Mus musculus [26]
  Survivors: 3

## CCOC(=O)[C@H](Cc1ccc(O)cc1)NC(=O)[C@@]1(O)[C@H](O)[C@]2(CC)C=CCN3CC[C@@]4(c5cc([C@@]6(C(=O)OC)C[C@H]7C[N@](CCc8c6[nH]c6ccccc86)C[C@](O)(CC)C7)c(OC)cc5N(C)[C@@]14C)[C@@H]32
Mus musculus [27]
  ILS at 50 mg/kg/day: 49.5%
Mus musculus [28]
  Survivors: 0
Mus musculus [29]
  ILS at 70 mg/kg/day: 49.5%
Mus musculus [30]
  Survivors: 0
Mus musculus [31]
  ILS at 40 mg/kg/day: 53.3%
Mus musculus [32]
  Survivors: 1
Mus musculus [33]
  Survivors: 0
Mus musculus [34]
  Survivors: 2
Mus musculus [35]
  Survivors: 0
Mus musculus [36]
  Survivors: 3
Mus musculus [37]
  Survivors: 1
Mus musculus [38]
  Survivors: 1
Mus musculus [39]
  ILS at 60 mg/kg/day: 49.5%
Mus musculus [40]
  Survivors: 0
Mus musculus [41]
  ILS at 20 mg/kg/day: 29.9%

## CCOC(=O)C(CC(C)C)NC(=O)[C@@]1(O)[C@H](O)[C@]2(CC)C=CCN3CC[C@@]4(c5cc([C@@]6(C(=O)OC)C[C@H]7CN(CCc8c6[nH]c6ccccc86)C[C@](O)(CC)C7)c(OC)cc5N(C)[C@@]14C)[C@@H]32 (stereo not given in full)
Mus musculus [42]
  Survivors: 1
Mus musculus [43]
  ILS: 27%
Mus musculus [44]
  Survivors: 0
Mus musculus [2]
  Survivors: 2
Mus musculus [45]
  Survivors: 0
Mus musculus [46]
  ILS: 29.4%
Mus musculus [47]
  ILS at 8 mg/kg/day: 46.5%
Mus musculus [48]
  ILS at 6 mg/kg/day: 26.7%
Mus musculus [11]
  ILS at 10 mg/kg/day: > 146%
Mus musculus [14]
  Survivors: 1
Mus musculus [49]
  Survivors: 0
Mus musculus [16]
  ILS at 14 mg/kg/day: 30%
Mus musculus [50]
  Survivors: 0
Mus musculus [20]
  Survivors: 7
Mus musculus [51]
  Survivors: 0
Mus musculus [52]
  ILS at 11 mg/kg/day: 155%
Mus musculus [53]
  Survivors: 2
Mus musculus [54]
  Survivors: 0
Mus musculus [21]
  Survivors: 6
Mus musculus [55]
  Survivors: 3
Mus musculus [22]
  ILS at 12.5 mg/kg/day: > 146%
Mus musculus [23]
  Survivors: 0
Mus musculus [56]
  Survivors: 0
Mus musculus [25]
  Survivors: 2
